Results of several laboratories.
Target: Mitogen-activated protein kinase kinase kinase 10 (MAP3K10, Homo sapiens, UniProt Q02779)

SMILES	test	setting	endpoint	result
Cn1cc(-c2cccc(N3CCc4c(sc5c4CC(C)(C)C5)C3=O)c2CO)cc(Nc2ccncn2)c1=O	enzyme activity, inhibitor	1 µM	inhibition	-5%
CC(C)(C)c1cc(C=C(C#N)C#N)cc(Br)c1O	enzyme activity, inhibitor	0.5 µM	remaining activity	100%
Cn1cc(-c2cc(F)cc(N3CCn4c(cc5c4CCCC5)C3=O)c2CO)cc(Nc2ccc(N3CCN(C4COC4)CC3)cn2)c1=O	enzyme activity, inhibitor	0.1 µM	inhibition	-7%
Nc1ncc(-c2nc(N3CCOCC3)nc(N3CCOCC3)n2)c(C(F)F)n1	binding, competition with immobilised ligand	10 µM	remaining binding	53%
COc1ncccc1-c1cnn2ccc(N3CCN(C(=O)OC(C)C)CC3)nc12	binding, competition with immobilised ligand	1 µM	remaining binding	96%
Cn1cncc1[C@@](O)(COc1ccc(C#N)cc1-c1ccc(OC(F)(F)F)cc1)c1ccc(C#N)cc1	cell-free assay, competition with immobilised ligand	1 µM	remaining binding	98%
O=c1[nH]c2ccccc2n1C1CCN(Cc2ccc(-c3[nH]c4cc5ncnc5cc4nc3-c3ccccc3)cc2)CC1	cell-free assay	0.5 µM	remaining signal	102%
N#CC1(c2ccccn2)CCN(Cc2cc(C(=O)O)c(=O)n3ccccc23)CC1	cell-free assay, competition with immobilised ligand	1 µM	remaining binding	97%
Cc1nn(C)cc1-c1nc2c(N3CCN(Cc4ccc(Cl)cc4)CC3)c(Cl)cnc2[nH]1	binding, competition with immobilised ligand	1 µM	remaining binding	5.4%
